# Screens (PubChem)
# M18AAP inhibitor = PfM18AAP inhibitors, malaria aminopeptidase, primary screen, biochemical, QFRET, recombinant enzyme. 1.2% of 290,000 active. M18 aspartyl aminopeptidase (Plasmodium falciparum 3D7). AID 1822, 2009. inhibition, % at 7.35 µM. H-Glu-NHMec fluorogenic cleavage;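 active means inhibition above the campaign mean inhibition over all tested compounds plus 3 SD, cut at about 28% in these data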;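 further: 0% = plate median of test compound wells and 100% = 2 mM ZnCl2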
# CHOP UPR activ = activators of apoptotic CHOP UPR arm, primary screen, cell-based, CHO-CHOP luciferase reporter, luminescence, uHTS; UPR activation; percent of tunicamycin response over DMSO baseline; 0.34% of 330,000 active; AID 449763, 2010; activation, % at 10 µM;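 active means at 10 µM dose, activation of 40% or more, normalized to positive control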;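 further: 100% = tunicamycin at 10 µg/mL and 0% = DMSO alone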
#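 measured by = luciferase luminescence | assay system = CHO-CHOP cells, stable luciferase reporter of PERK-eIF2a-CHOP signalling | amount = 500 reporter cells seeded per well | timing = 6 h compound exposure at 37 °C after overnight seeding | controls = positive tunicamycin 10 µg/mL, negative DMSO alone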
# p97 ATPase inh = inhibitors of human p97 ATPase, primary screen, biochemical | Transitional endoplasmic reticulum ATPase (Homo sapiens), P55072 | recombinant p97 ATPase, Kinase-Glo ATP luminescence, 3 h | inhibition, % at 8 µM | 0.42% of 220,000 active | AID 1481, 2009; in the data active means inhibition above about 15%;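 further: 0% = DMSO vehicle and 100% = wells lacking enzyme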
# Target sequence (P55072 whole entry, looked up): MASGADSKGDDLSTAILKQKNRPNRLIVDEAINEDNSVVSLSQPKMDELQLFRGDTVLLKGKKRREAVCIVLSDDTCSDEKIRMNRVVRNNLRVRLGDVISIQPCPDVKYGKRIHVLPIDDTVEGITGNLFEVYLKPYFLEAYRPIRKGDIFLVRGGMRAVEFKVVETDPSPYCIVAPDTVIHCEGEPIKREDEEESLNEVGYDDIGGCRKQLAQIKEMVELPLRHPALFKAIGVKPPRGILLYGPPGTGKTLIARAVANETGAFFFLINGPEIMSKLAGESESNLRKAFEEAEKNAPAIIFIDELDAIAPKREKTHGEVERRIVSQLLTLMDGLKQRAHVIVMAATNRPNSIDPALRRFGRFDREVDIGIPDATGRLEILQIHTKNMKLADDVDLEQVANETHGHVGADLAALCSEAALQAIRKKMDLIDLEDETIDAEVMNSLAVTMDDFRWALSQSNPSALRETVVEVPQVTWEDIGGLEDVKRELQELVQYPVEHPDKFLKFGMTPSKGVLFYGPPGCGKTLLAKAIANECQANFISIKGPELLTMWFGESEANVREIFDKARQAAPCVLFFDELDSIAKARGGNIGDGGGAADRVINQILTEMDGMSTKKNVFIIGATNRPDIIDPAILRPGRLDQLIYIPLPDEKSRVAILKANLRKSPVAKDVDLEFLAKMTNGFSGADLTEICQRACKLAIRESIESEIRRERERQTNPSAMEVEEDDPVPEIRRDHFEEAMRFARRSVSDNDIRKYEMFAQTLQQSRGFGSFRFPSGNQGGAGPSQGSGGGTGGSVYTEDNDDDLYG
# XBP1 UPR activ = activators of adaptive XBP1 UPR arm, primary screen, cell-based, CHO-XBP1 luciferase reporter, luminescence, uHTS; IRE1-XBP1 UPR activation; percent of tunicamycin response, DMSO as zero; activation, % at 20 µM; 0.33% of 330,000 active;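 active means versus positive control, 20 µM dose yields 30% or more activation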;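 further: 100% = tunicamycin at 10 µg/mL and 0% = DMSO only wells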
#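 Signal: luciferase luminescence; Assay system: CHO-XBP1 luciferase reporter cells; Amount: one thousand reporter cells per well; Dosing: 20 µM single concentration, DMSO 1%; Benchmarks: high control tunicamycin 10 µg/mL final, low control DMSO vehicle only; Schedule: 6 h compound exposure at 37 °C, 5% CO2; Evaluation: percent activation relative to tunicamycin reference.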
# HCV NS3 hel inh = inhibitors of HCV NS3 helicase, primary screen, biochemical, Cy5 molecular beacon fluorescence. 0.56% of 290,000 active. AID 1800, 2009. Hepatitis C virus NS3 helicase. NS3 helicase DNA unwinding. inhibition, % at 10.9 µM;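 active means inhibition above the mean of all tested compounds plus 3 SD, set per campaign, cut at about 35% in these data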;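 further: 0% = DMSO wells and 100% = thioflavine S control wells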
#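 test system = hepatitis C virus NS3 helicase domain fragment enzyme | reagent = annealed dual-labelled DNA beacon duplex, ATP-started | times = 1 h at 25 °C | detection = Cy5 fluorescence, 0 and 60 min reads | read-out basis = percent inhibition from t60/t0 fluorescence ratio | control set = DMSO and thioflavine S | replication = one well per compound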
# CHOP inhibitor = inhibitors of CHOP promoter induction, primary screen, cell-based, unfolded protein response, luciferase reporter. 3.8% of 220,000 active. inhibition, % at 10 µM. CHO-K1 CHOP-promoter luciferase, tunicamycin-induced, 15-18 h;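 active means compounds that reduced the stress-induced luciferase reporter signal by more than about 70% of percent inhibition, limit read from the data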;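 further: 0% = tunicamycin plus vehicle and 100% = wells without tunicamycin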
# NS3 hel confirm = HCV NS3 helicase inhibitors, retest, confirmation, biochemical, Cy5 molecular beacon fluorescence, triplicate; shares compounds with HCV NS3 hel inh; NS3 helicase DNA unwinding; inhibition, % at 10.9 µM; 31% of 1,600 active;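 active means inhibition above the mean of all tested compounds plus 3 SD, cutoff set per campaign, cut at about 36% in these data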
# DNA FID counter = compounds displacing fluorescent DNA intercalator, artefact control for HCV NS3 helicase inhibitor project, biochemical, FID fluorescence, triplicate. inhibition, % at 7.9 µM. AID 1945, 2009. DNA fluorescent intercalator displacement. shares compounds with HCV NS3 hel inh. 4% of 1,600 active; in the data active means inhibition above about 37%;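 further: 0% = vehicle and 100% = reference compound; higher means more displacement of ethidium bromide from the DNA hairpin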
# Active calls of the source: *; / = no result shown. This is a sample that favours compounds with a hit; in the whole collection about 4.5% have one here.
SMILES,M18AAP inhibitor,CHOP UPR activ,p97 ATPase inh,XBP1 UPR activ,HCV NS3 hel inh,CHOP inhibitor,NS3 hel confirm,DNA FID counter
COc1c(N2CCN[C@H](C)C2)c(F)cc2c(=O)c(C(=O)O)cn(C3CC3)c12,-13,1,/,-8,-5,/,/,/
CCN(CC)C(=O)COC(=O)c1cc(-c2ccco2)nc2ccccc12,-6,/,3,/,44*,40,19,0
CS(=O)(=O)N(CC(=O)N/N=C/c1cccc2c1OCCO2)c1ccccc1Br,-7,-1,2,-4,-6,16,/,/
O=C(C1=C(O)C(=O)N(c2ncccn2)C1c1ccc(Cl)cc1)c1ccco1 (configuration not stated),22,1,4,0,43*,-21,-23,-3
Cc1cccc(C(=O)OCC(=O)NCCCc2ccccc2)c1O,-2,1,/,-5,5,/,/,/
O=C(O)c1cccc(N/N=C/c2cc(Br)cc(Br)c2O)c1,10,4,10,0,18,-3,/,/
CCN1CCN(CC(=O)Nc2ccc(Cl)c(S(=O)(=O)N(C)C)c2)CC1,-5,-1,3,-2,8,8,/,/
Cc1cc(N2C(=O)C(O)=C(C(=O)c3cc4ccccc4o3)C2c2ccc(Br)cc2)no1 (configuration not stated),15,-1,/,0,42*,/,122*,0
COc1cc(NC(=O)c2ccc([N+](=O)[O-])o2)ccc1NC(=O)c1cccs1,-3,4,0,4,7,-153,/,/
CCC(C)[C@H]1COCCS(=O)(=O)N1Cc1ccc(Cl)cc1Cl (some centres not stated),0,-2,/,-1,15,/,/,/
COc1ccc(N2CSC3=C(C#N)C(c4cc(OC)ccc4OC)CC(=O)N3C2)c(OC)c1 (configuration not stated),18,-3,-11,0,28,-48,/,/
CC(C)Nc1nc(Oc2ccc(=O)n(-c3ccccc3)n2)nc(N(C)C)n1,4,0,-6,2,36*,-8,-3,-20
CC1CC(C)CN(c2cc3c(cc2[N+](=O)[O-])C(=O)N(c2ccccc2)C3=O)C1 (configuration not stated),-5,6,3,16,4,49,/,/
COc1ccccc1-c1ccc(/C=C2\C=CC(=O)O2)o1,1,22,5,3,37*,-7,-5,-3
CCOC(=O)C1=C(C)NC(C)=C(C(=O)OC)C1c1ccco1 (configuration not stated),0,3,-15,3,37*,2,-5,10
C=CCN1C(=O)/C(=C/c2ccc(-c3ccc(F)cc3)o2)SC1=S,9,3,/,-1,78*,/,-10,21
Cc1nnc(SCC(=O)Nc2sc3c(c2C(N)=O)CCC(C)C3)[nH]c1=O (configuration not stated),/,-2,/,2,/,/,/,/
COc1cc(/C=N\NC(=O)c2ccc(Cn3nc([N+](=O)[O-])c(Cl)c3C)o2)ccc1O,-18,1,-3,-1,4,-18,/,/
Cc1nn(CCc2nc(-c3ccco3)cs2)c2[nH]c(=O)cc(C(F)(F)F)c12,7,2,11,4,46*,2,72*,-11
CC(C)c1ccc(OCC(=O)N(Cc2ccco2)C2CCS(=O)(=O)C2)cc1 (configuration not stated),6,2,/,-2,48*,/,-15,-29
S=c1[nH]nc(C2CCCCC2)n1/N=C/c1ccccc1,12,-1,/,1,5,/,/,/
O=C(CSc1n[nH]c(-c2ccccn2)n1)Nc1cccc(Cl)c1,-2,-1,/,-3,6,/,/,/
Cc1cc(N=Nc2ccccc2C(=O)O)c(C)c(C)c1O,1,-3,-10,-2,49*,0,66*,2
